For data set [1], the system named is Staphylococcus aureus. Kind of data set: Antibacterial activity against vancomycin-resistant Staphylococcus aureus assessed as inhibition of visible growth by broth microdilution method. In kind it is functional. On the technique in general: In broth dilution the organism is exposed to a series of concentrations in liquid medium.
The subject of data set [2] is Staphylococcus aureus. Put plainly: Antibacterial activity against methicillin-resistant Staphylococcus aureus USA1100 assessed as inhibition of visible growth by broth microdilution method. In kind it is functional.
For data set [3], the system named is Staphylococcus aureus. Put plainly: Antibacterial activity against methicillin-resistant Staphylococcus aureus USA800 assessed as inhibition of visible growth by broth microdilution method. The class given is functional.
Data set [4] concerns Staphylococcus aureus. Kind of data set: Antibacterial activity against methicillin-resistant Staphylococcus aureus USA500 assessed as inhibition of visible growth by broth microdilution method. The class given is functional.
Data set [5] concerns Staphylococcus aureus. Kind of data set: Antibacterial activity against methicillin-resistant Staphylococcus aureus USA300 assessed as inhibition of visible growth by broth microdilution method. The class given is functional.
In data set [6] the test system is Staphylococcus aureus. Put plainly: Antibacterial activity against methicillin-resistant Staphylococcus aureus USA200 assessed as inhibition of visible growth by broth microdilution method. The class given is functional.
Data set [7] has as its system Staphylococcus aureus. Put plainly: Antibacterial activity against methicillin-resistant Staphylococcus aureus USA100 assessed as inhibition of visible growth by broth microdilution method. In kind it is functional.
Data set [8] has as its system Staphylococcus aureus. Put plainly: Antibacterial activity against methicillin-resistant Staphylococcus aureus NRS194 assessed as inhibition of visible growth by broth microdilution method. The class given is functional.
Data set [9] relates to Staphylococcus aureus. Put plainly: Antibacterial activity against methicillin-resistant Staphylococcus aureus USA400 assessed as inhibition of visible growth by broth microdilution method. The class given is functional.
The subject of data set [10] is Staphylococcus aureus. Kind of data set: Antibacterial activity against methicillin-resistant Staphylococcus aureus NRS119 assessed as inhibition of visible growth by broth microdilution method. In kind it is functional.
Data set [11] relates to Staphylococcus aureus. Put plainly: Antibacterial activity against methicillin-resistant Staphylococcus aureus NRS108 assessed as inhibition of visible growth by broth microdilution method. In kind it is functional.
Data set [12] deals with Staphylococcus aureus. Put plainly: Antibacterial activity against methicillin-resistant Staphylococcus aureus NRS107 assessed as inhibition of visible growth by broth microdilution method. The class given is functional.
The subject of data set [13] is Staphylococcus aureus. Put plainly: Antibacterial activity against vancomycin-intermediate Staphylococcus aureus LIM 3 assessed as inhibition of visible growth by broth microdilution method. The class given is functional.
The subject of data set [14] is Staphylococcus aureus. Kind of data set: Antibacterial activity against vancomycin-intermediate Staphylococcus aureus HIP07256 assessed as inhibition of visible growth by broth microdilution method. In kind it is functional.
Data set [15] relates to Staphylococcus aureus. Kind of data set: Antibacterial activity against vancomycin-intermediate Staphylococcus aureus ATCC 700699 assessed as inhibition of visible growth by broth microdilution method. In kind it is functional.
Data set [16] concerns Staphylococcus aureus. Kind of data set: Antibacterial activity against methicillin-resistant Staphylococcus aureus ATCC 43300 assessed as inhibition of visible growth by broth microdilution method. The class given is functional.
Another data set deals with HeLa. Put plainly: Cytotoxicity against human HeLa cells assessed as cell viability at 11 ug/ml by MTS assay. The class given is cell-based. On the technique in general: Tetrazolium dyes change colour on reduction, which living cells bring about.
In data set [17] the test system is Staphylococcus aureus. Put plainly: Antibacterial activity against methicillin-resistant Staphylococcus aureus USA700 assessed as inhibition of visible growth by broth microdilution method. The class given is functional.
Data set [18] deals with Staphylococcus aureus. Put plainly: Antibacterial activity against methicillin-resistant Staphylococcus aureus USA1000 assessed as inhibition of visible growth by broth microdilution method. In kind it is functional.
Data set [19] deals with Staphylococcus aureus. Kind of data set: Bactericidal activity against methicillin-resistant Staphylococcus aureus USA300 assessed as time required to complete elimination of bacteria by 3-log10 by time-kill assay. In kind it is functional. The gist of the method: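 Viable counts (CFU) followed over a 12-hour window; endpoint is a 3-log10 fall in CFU.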
Data set [20] in a line: Aqueous solubility of compound in phosphate buffer assessed as solubility limit after 2 hrs by turbidity analysis. The class given is physicochemical.

One may read the MIC as the lowest concentration that inhibits growth of the organism. The kinetic solubility is solubility judged after dilution from a stock solution rather than from solid.

In brackets after ≈: the same amount, converted by molar mass.

`C/C(=N\NC(=N)N)c1sc(-c2ccc(C(C)(C)C)cc2)nc1C`: the MIC with Staphylococcus aureus [1] is 1.6 µg/mL (≈ 4.86 µM); with Staphylococcus aureus [2] it was 1.9 µg/mL (≈ 5.77 µM); in the data set with Staphylococcus aureus [3], 1.3 µg/mL (≈ 3.95 µM); with Staphylococcus aureus [4] it was 1.3 µg/mL (≈ 3.95 µM); with Staphylococcus aureus [5], 1.3 µg/mL (≈ 3.95 µM); in the data set with Staphylococcus aureus [6], 2.6 µg/mL (≈ 7.89 µM). Further, the minimum inhibitory concentration (MIC) with Staphylococcus aureus [7] stood at 1.3 µg/mL (≈ 3.95 µM); in the data set with Staphylococcus aureus [8] it was 2.6 µg/mL (≈ 7.89 µM); in the data set with Staphylococcus aureus [9] it was 1.9 µg/mL (≈ 5.77 µM); in the data set on Staphylococcus aureus [10], 1.9 µg/mL (≈ 5.77 µM); in the data set with Staphylococcus aureus [11] it was 1.9 µg/mL (≈ 5.77 µM); in the data set on Staphylococcus aureus [12], 1 µg/mL (≈ 3.04 µM). In addition, the minimal inhibitory concentration (MIC) with Staphylococcus aureus [13] was determined as 1.6 µg/mL (≈ 4.86 µM); in the data set with Staphylococcus aureus [14], 1.9 µg/mL (≈ 5.77 µM); in the data set with Staphylococcus aureus [15] it was 1.6 µg/mL (≈ 4.86 µM); with Staphylococcus aureus [16], 1.9 µg/mL (≈ 5.77 µM). In the data set with HeLa, the Activity entry is “Non-toxic”.
Regarding `C/C(=N\NC(=N)N)c1sc(-c2ccc3ccccc3c2)nc1C`, the MIC was determined as 2.6 µg/mL (≈ 8.04 µM) in the data set on Staphylococcus aureus [17]; 2.6 µg/mL (≈ 8.04 µM) in the data set with Staphylococcus aureus [4]; 2.6 µg/mL (≈ 8.04 µM) in the data set on Staphylococcus aureus [6]; 1.9 µg/mL (≈ 5.87 µM) in the data set with Staphylococcus aureus [8]; 3.8 µg/mL (≈ 11.7 µM) with Staphylococcus aureus [10]; 1.9 µg/mL (≈ 5.87 µM) with Staphylococcus aureus [11]. Also, the MIC worked out at 1.9 µg/mL (≈ 5.87 µM) in the data set on Staphylococcus aureus [12], 2.6 µg/mL (≈ 8.04 µM) with Staphylococcus aureus [14], 3.2 µg/mL (≈ 9.89 µM) in the data set with Staphylococcus aureus [15] and 3.8 µg/mL (≈ 11.7 µM) in the data set on Staphylococcus aureus [16]. The Activity result in the data set on HeLa was “Non-toxic”.
As to `C/C(=N\NC(=N)N)c1sc(-c2ccc(C3=CCCCC3)cc2)nc1C`, the MIC is 1.2 µg/mL (≈ 3.39 µM) in the data set with Staphylococcus aureus [1]; 0.8 µg/mL (≈ 2.26 µM) in the data set with Staphylococcus aureus [18]; 0.8 µg/mL (≈ 2.26 µM) in the data set on Staphylococcus aureus [3]; 1.2 µg/mL (≈ 3.39 µM) in the data set on Staphylococcus aureus [17]; 1 µg/mL (≈ 2.83 µM) in the data set with Staphylococcus aureus [4]; 1.2 µg/mL (≈ 3.39 µM) in the data set on Staphylococcus aureus [5]. Besides, the MIC in the data set with Staphylococcus aureus [6] stood at 1 µg/mL (≈ 2.83 µM); with Staphylococcus aureus [7] it was 1 µg/mL (≈ 2.83 µM); in the data set with Staphylococcus aureus [8], 0.8 µg/mL (≈ 2.26 µM); with Staphylococcus aureus [10], 0.6 µg/mL (≈ 1.7 µM); in the data set on Staphylococcus aureus [11] it was 1.7 µg/mL (≈ 4.81 µM); with Staphylococcus aureus [12] it was 0.6 µg/mL (≈ 1.7 µM). The MIC was found to be 0.8 µg/mL (≈ 2.26 µM) in the data set with Staphylococcus aureus [13], 0.8 µg/mL (≈ 2.26 µM) with Staphylococcus aureus [14], 0.5 µg/mL (≈ 1.41 µM) in the data set on Staphylococcus aureus [15] and 1.2 µg/mL (≈ 3.39 µM) in the data set with Staphylococcus aureus [16]. Besides, the Activity result with HeLa is recorded as “Non-toxic”.
For `C/C(=N\NC(=N)N)c1sc(-c2ccc(C3CCCCC3)cc2)nc1C`, the minimum inhibitory concentration (MIC) with Staphylococcus aureus [1] stood at 1.5 µg/mL (≈ 4.22 µM); with Staphylococcus aureus [2] it was 0.7 µg/mL (≈ 1.97 µM); in the data set with Staphylococcus aureus [18], 0.9 µg/mL (≈ 2.53 µM); in the data set on Staphylococcus aureus [3], 0.7 µg/mL (≈ 1.97 µM); in the data set on Staphylococcus aureus [17] it was 1.5 µg/mL (≈ 4.22 µM); in the data set with Staphylococcus aureus [4], 0.9 µg/mL (≈ 2.53 µM). The MIC stood at 0.7 µg/mL (≈ 1.97 µM) with Staphylococcus aureus [5]; 1.2 µg/mL (≈ 3.38 µM) in the data set on Staphylococcus aureus [6]; 0.7 µg/mL (≈ 1.97 µM) in the data set with Staphylococcus aureus [7]; 0.7 µg/mL (≈ 1.97 µM) in the data set on Staphylococcus aureus [8]; 0.7 µg/mL (≈ 1.97 µM) in the data set with Staphylococcus aureus [9]; 0.7 µg/mL (≈ 1.97 µM) with Staphylococcus aureus [10]. Besides, the MIC with Staphylococcus aureus [11] is 1.5 µg/mL (≈ 4.22 µM); in the data set with Staphylococcus aureus [12] it was 0.6 µg/mL (≈ 1.69 µM); in the data set on Staphylococcus aureus [13], 0.5 µg/mL (≈ 1.41 µM); in the data set with Staphylococcus aureus [14], 0.7 µg/mL (≈ 1.97 µM); in the data set with Staphylococcus aureus [15], 0.7 µg/mL (≈ 1.97 µM); in the data set with Staphylococcus aureus [16], 1.5 µg/mL (≈ 4.22 µM). Further, the Activity result with HeLa is “Non-toxic”. The Time with Staphylococcus aureus [19] is 6 h.
As to `COC(=O)[C@H]1[C@H]2C[C@@H]3c4[nH]c5cc(OC)ccc5c4CCN3C[C@H]2C[C@@H](OC(=O)c2cc(OC)c(OC)c(OC)c2)[C@@H]1OC` [RESERPINE], the solubility (kinetic) at 2 h in data set [20] came out at 31.3 µM (≈ 19.1 µg/mL).
For the compound `CN[C@H](CC(C)C)C(=O)N[C@H]1C(=O)N[C@@H](CC(N)=O)C(=O)N[C@H]2C(=O)N[C@H]3C(=O)N[C@H](C(=O)N[C@H](C(=O)O)c4cc(O)cc(O)c4-c4cc3ccc4O)[C@H](O)c3ccc(c(Cl)c3)Oc3cc2cc(c3O[C@@H]2O[C@H](CO)[C@@H](O)[C@H](O)[C@H]2O[C@H]2C[C@](C)(N)[C@H](O)[C@H](C)O2)Oc2ccc(cc2Cl)[C@H]1O` [VANCOMYCIN], the MIC with Staphylococcus aureus [6] turned out to be 0.4 µg/mL (≈ 0.276 µM). In the data set on Staphylococcus aureus [19], the Time is 12 h.

Source of the values: ChEMBL document CHEMBL3124870, “Discovery and characterization of potent thiazoles versus methicillin- and vancomycin-resistant Staphylococcus aureus” (J Med Chem, 2014).
